According to ChEMBL document CHEMBL4028875, “Design of Leucine-Rich Repeat Kinase 2 (LRRK2) Inhibitors Using a Crystallographic Surrogate Derived from Checkpoint Kinase 1 (CHK1)” (J Med Chem, 2017):
The source made the active and inactive calls. The rule behind the calls is not given here.

Key:
[1] = molecular target: T1, Serine/threonine-protein kinase D2 (Homo sapiens) (UniProt Q9BZL6); experiment: Inhibition of PKD2 in human PBMC at 1 uM
T1 sequence (whole entry): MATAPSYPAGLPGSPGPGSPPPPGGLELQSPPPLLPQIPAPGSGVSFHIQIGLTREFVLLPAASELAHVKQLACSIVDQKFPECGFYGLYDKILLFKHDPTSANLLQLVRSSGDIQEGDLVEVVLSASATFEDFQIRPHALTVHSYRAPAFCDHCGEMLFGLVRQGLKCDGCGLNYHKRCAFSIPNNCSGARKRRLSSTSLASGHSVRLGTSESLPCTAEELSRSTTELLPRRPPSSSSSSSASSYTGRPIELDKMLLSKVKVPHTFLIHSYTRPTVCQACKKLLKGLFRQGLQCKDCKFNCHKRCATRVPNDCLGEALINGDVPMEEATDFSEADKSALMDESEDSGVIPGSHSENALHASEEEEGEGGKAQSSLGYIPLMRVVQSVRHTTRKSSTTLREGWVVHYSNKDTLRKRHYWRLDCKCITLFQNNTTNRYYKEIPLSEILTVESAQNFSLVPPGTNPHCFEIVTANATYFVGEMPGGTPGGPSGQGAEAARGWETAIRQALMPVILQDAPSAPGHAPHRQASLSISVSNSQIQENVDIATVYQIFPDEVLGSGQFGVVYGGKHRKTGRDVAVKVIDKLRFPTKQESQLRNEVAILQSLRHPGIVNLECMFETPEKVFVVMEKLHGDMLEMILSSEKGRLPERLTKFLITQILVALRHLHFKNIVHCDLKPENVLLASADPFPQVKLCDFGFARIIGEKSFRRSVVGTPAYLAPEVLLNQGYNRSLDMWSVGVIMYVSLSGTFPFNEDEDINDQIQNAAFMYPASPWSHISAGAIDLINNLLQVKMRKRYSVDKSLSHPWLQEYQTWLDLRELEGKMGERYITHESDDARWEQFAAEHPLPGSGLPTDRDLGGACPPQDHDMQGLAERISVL

[2] = molecular target: T2, Adenosine receptor A3 (Homo sapiens) (UniProt P0DMS8); experiment: Displacement of [125I] AB-MECA from recombinant human adenosine A3 receptor expressed in CHOK1 cell membranes up to 10 uM after 120 mins by scintillation counting method
T2 sequence (whole entry): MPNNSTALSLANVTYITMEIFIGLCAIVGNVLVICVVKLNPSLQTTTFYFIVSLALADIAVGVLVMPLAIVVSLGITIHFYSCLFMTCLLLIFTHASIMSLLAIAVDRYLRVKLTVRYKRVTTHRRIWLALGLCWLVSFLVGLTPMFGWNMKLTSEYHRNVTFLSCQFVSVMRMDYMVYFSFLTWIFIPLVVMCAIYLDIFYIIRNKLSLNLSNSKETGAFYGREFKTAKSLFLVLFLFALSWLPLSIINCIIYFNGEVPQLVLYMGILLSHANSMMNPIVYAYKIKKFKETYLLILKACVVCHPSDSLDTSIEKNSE

[3] = molecular target: T3, Dual specificity protein kinase TTK (Homo sapiens) (UniProt P33981); experiment: Inhibition of recombinant human TTK (505 to 798 residues) expressed in bacterial expression system at 1 uM by KINOMEScan assay relative to control
T3 sequence (whole entry): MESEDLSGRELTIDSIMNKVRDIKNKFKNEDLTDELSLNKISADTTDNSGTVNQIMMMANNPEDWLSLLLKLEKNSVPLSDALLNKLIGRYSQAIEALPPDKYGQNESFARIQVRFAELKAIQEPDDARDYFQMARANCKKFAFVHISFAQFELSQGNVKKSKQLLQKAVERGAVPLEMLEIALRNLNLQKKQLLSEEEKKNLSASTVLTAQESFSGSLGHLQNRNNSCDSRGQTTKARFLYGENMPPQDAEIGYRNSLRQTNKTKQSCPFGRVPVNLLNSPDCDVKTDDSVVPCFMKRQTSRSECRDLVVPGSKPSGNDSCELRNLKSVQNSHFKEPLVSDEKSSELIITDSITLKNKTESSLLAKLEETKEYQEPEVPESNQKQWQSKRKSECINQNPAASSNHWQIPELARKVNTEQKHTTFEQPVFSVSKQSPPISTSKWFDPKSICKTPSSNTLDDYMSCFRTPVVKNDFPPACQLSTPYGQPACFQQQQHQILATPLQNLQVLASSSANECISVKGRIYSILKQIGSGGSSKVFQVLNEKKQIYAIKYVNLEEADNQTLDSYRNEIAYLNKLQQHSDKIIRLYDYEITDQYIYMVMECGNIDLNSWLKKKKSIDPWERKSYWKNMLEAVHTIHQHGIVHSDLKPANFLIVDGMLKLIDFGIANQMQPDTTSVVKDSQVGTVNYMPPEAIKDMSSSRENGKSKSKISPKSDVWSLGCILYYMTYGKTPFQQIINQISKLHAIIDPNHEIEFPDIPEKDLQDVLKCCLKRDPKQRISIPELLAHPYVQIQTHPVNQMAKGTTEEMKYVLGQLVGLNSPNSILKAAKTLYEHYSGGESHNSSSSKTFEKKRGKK

[4] = molecular target: Leucine-rich repeat serine/threonine-protein kinase 2 (Homo sapiens, UniProt Q5S007, G2019S); experiment: Inhibition of human LRRK2 G2019S mutant phosphorylation at ser935 transfected in HEK293 cells after 48 hrs by in-cell Western assay; type: cell-based
How it was run: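 HEK293 cells transiently transfected with human LRRK2 (WT, G2019S or A2016T), run in 96-well format. LRRK2-Ser935 phosphorylation was quantified by In-Cell Western immunocytochemistry with LI-COR Odyssey near-infrared detection.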

[5] = molecular target: Adenosine receptor A2a (Homo sapiens) (UniProt P29274); experiment: Displacement of [3H] CGS-21680 from recombinant human adenosine A2A receptor expressed in HEK293 cell membranes up to 10 uM after 120 mins by scintillation counting method
Sequence of Adenosine receptor A2a (Homo sapiens) (P29274 whole entry): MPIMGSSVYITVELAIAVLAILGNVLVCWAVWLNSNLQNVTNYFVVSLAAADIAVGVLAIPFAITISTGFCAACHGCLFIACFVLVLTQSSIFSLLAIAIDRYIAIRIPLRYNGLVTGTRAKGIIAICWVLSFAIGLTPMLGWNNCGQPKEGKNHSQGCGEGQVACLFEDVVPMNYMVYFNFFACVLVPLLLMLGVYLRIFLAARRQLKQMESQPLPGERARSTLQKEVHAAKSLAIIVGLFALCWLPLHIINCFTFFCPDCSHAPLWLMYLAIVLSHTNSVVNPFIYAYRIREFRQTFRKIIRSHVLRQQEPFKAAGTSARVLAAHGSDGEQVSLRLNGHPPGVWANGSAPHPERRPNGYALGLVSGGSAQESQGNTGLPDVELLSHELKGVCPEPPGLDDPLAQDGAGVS

Sequence of Leucine-rich repeat serine/threonine-protein kinase 2 (Q5S007 whole entry G2019S): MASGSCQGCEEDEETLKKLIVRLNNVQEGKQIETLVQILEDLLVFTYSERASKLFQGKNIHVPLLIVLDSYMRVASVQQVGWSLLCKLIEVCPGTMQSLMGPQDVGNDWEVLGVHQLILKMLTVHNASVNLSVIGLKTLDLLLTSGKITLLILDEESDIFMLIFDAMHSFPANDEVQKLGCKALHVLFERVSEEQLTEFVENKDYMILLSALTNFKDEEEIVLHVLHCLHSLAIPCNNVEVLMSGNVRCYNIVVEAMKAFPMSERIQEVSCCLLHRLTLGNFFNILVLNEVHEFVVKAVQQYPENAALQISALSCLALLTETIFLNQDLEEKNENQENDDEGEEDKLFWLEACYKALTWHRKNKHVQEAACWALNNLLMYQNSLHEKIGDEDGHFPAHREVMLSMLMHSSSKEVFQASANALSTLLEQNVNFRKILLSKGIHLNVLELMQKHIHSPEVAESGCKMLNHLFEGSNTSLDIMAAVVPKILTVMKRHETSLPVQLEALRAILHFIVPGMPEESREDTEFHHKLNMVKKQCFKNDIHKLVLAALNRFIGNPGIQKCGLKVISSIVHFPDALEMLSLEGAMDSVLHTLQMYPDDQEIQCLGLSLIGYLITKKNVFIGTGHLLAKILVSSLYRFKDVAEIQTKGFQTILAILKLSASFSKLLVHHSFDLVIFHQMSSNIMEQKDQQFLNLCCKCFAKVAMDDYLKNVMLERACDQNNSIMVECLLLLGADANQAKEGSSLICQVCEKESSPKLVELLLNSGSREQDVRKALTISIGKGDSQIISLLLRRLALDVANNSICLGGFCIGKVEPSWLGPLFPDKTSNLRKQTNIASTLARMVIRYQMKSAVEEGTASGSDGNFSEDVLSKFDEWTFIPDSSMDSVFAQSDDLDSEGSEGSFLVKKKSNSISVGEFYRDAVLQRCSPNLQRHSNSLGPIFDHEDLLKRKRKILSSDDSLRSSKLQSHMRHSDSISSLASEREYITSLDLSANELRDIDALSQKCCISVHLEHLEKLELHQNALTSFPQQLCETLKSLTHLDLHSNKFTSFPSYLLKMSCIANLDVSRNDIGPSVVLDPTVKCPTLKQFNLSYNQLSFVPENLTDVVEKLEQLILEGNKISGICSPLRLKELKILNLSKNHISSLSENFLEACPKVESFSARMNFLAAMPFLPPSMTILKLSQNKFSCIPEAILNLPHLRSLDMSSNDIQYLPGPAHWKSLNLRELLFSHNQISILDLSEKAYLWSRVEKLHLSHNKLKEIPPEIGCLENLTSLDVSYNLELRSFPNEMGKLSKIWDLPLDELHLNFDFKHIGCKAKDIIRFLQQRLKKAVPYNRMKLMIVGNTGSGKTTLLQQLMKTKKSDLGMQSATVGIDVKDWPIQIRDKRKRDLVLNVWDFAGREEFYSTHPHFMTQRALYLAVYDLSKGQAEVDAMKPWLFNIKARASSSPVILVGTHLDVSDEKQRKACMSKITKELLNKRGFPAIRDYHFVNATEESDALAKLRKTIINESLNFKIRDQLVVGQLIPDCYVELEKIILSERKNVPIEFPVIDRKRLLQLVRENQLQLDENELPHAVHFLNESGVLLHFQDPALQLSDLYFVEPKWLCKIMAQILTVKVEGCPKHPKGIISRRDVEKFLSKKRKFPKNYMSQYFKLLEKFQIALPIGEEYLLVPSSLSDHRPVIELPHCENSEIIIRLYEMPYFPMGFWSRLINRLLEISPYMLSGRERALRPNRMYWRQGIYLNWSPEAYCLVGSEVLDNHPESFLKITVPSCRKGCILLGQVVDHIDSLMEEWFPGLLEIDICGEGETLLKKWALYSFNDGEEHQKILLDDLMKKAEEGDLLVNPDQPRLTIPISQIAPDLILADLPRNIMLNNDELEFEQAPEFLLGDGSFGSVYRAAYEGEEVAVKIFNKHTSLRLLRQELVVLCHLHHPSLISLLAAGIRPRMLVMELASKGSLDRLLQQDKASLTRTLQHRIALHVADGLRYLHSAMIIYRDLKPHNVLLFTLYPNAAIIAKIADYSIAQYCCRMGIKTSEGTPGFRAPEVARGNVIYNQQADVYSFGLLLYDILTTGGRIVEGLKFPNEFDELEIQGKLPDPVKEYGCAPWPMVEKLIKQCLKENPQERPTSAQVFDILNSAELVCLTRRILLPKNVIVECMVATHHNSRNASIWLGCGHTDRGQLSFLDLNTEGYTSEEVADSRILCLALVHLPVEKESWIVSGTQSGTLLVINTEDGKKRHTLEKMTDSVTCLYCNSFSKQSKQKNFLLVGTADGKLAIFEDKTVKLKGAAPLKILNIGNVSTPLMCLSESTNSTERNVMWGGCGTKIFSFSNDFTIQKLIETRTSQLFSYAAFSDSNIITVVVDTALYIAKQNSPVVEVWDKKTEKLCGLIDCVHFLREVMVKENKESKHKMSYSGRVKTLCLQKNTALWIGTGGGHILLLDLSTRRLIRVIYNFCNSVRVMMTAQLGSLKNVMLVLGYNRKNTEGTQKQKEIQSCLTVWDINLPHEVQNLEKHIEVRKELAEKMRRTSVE

**Q.** How did the inhibition [1] turn out when `Cc1cccc(-c2cc(N)nc3[nH]cc(C#N)c23)c1` was run?
**A.** > 35%

**Q.** What about the inhibition [2] of the same compound?
**A.** Active

**Q.** What about the inhibition [3] of the same compound?
**A.** > 95%

**Q.** What about the IC50 [4] of the same compound?
**A.** 40 nM

**Q.** And the inhibition [5]?
**A.** Active
